Laboratory results from article PMC5991896 (Biochimie Open, 2017).

What follows are compounds tested against T1, fucolectin-related protein (FRP) (Streptococcus pneumoniae, UniProt A0A0H2US34) (assay: enzyme-linked lectinosorbent inhibition assay). Settings: TBS-T pH 7.35, 20 °C; no metal needed; ratio from amounts giving 50% inhibition.
T1 sequence (A0A0H2US34 1-1038): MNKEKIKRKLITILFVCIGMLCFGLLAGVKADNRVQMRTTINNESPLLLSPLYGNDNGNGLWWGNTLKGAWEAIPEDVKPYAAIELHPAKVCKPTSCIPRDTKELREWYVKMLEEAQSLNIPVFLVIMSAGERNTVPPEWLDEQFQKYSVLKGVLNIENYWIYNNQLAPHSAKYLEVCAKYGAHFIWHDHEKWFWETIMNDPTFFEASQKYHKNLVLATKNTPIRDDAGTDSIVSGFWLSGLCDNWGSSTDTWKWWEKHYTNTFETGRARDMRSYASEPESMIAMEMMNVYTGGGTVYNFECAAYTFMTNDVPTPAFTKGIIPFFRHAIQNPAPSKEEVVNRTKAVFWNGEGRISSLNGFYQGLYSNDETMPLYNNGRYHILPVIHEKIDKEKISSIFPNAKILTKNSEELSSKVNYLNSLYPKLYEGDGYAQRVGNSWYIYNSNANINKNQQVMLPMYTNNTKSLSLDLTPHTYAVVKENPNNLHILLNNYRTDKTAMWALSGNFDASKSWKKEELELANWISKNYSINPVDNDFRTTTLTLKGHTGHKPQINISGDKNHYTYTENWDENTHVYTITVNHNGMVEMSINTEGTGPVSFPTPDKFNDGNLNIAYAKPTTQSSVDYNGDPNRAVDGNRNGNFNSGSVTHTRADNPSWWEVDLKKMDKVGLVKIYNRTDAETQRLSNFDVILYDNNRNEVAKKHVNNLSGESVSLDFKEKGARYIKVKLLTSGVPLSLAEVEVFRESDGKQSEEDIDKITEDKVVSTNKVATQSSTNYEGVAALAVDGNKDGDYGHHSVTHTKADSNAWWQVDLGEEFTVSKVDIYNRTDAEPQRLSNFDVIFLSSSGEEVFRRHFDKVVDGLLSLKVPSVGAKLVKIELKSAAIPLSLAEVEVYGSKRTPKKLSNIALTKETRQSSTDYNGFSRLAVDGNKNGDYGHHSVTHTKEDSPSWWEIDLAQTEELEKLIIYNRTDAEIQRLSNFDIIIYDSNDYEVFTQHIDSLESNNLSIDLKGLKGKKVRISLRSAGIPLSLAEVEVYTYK
Assay type: binding
Outline: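 Recombinant SP2159 FRP expressed in E. coli and biotinylated. Wells coated at 4 °C with 10 μg human ovarian cyst phenol-insoluble glycoprotein bearing H Fucα1→2Gal and Fucα1→3/4GlcNAc glycotopes. Twofold serially diluted saccharide was mixed with an equal volume of fixed FRP for 1 h at 20 °C. TBS-T served as diluent and wash. The nmole/well giving 50% inhibition versus no inhibitor was read from the inhibition curve.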

**Q.** Which “Molar Relative Potency / LFuc as 1.0” value does the source give for `C[C@@H]1O[C@H](Oc2ccc([N+](=O)[O-])cc2)[C@@H](O)[C@H](O)[C@@H]1O` [compound 1, p-Nitrophenyl-β-LFuc] here?
**A.** 69.1 relative to LFuc = 1.0

**Q.** With `C[C@@H]1O[C@@H](Oc2ccc([N+](=O)[O-])cc2)[C@@H](O)[C@H](O)[C@@H]1O` [compound 2, p-Nitrophenyl-α-LFuc] as the compound, how does the “Molar Relative Potency / LFuc as 1.0” value read?
**A.** 34.5 relative to LFuc = 1.0

**Q.** For `CO[C@H]1O[C@@H](C)[C@@H](O)[C@@H](O)[C@@H]1O` [compound 3, Methyl-β-LFuc], which “Molar Relative Potency / LFuc as 1.0” value is on record?
**A.** 21.9 relative to LFuc = 1.0

**Q.** `C[C@@H]1O[C@@H](O[C@H]2[C@H](O[C@H]3[C@H](O[C@@H]4O[C@@H](C)[C@@H](O)[C@@H](O)[C@@H]4O)[C@@H](O)C(O)O[C@@H]3CO)O[C@H](CO)[C@H](O)[C@@H]2O)[C@@H](O)[C@H](O)[C@@H]1O` (stereo partly drawn) [compound 4, LFucα1→2Galβ1→4[LFucα1→3]Glc] was tested. Which “Molar Relative Potency / LFuc as 1.0” value did it give?
**A.** 5.7 relative to LFuc = 1.0

**Q.** Which “Molar Relative Potency / LFuc as 1.0” value does the source give for `CO[C@@H]1O[C@@H](C)[C@@H](O)[C@@H](O)[C@@H]1O` [compound 5, Methyl-α-LFuc] here?
**A.** 4.4 relative to LFuc = 1.0

**Q.** How did the “Molar Relative Potency / LFuc as 1.0” value turn out when `OC[C@@H]1OC(O)[C@@H](O)[C@H](O)[C@@H]1O` (stereo partly drawn) [compound 6, LGal] was run?
**A.** 4.4 relative to LFuc = 1.0

**Q.** For `CC(=O)N[C@H]1[C@H](O[C@H]2[C@@H](O)[C@@H](CO)O[C@@H](O[C@H]3[C@H](O)[C@@H](O)C(O)O[C@@H]3CO)[C@@H]2O)O[C@H](CO)[C@@H](O[C@@H]2O[C@@H](C)[C@@H](O)[C@@H](O)[C@@H]2O)[C@@H]1O[C@@H]1O[C@H](CO)[C@H](O)[C@H](O)[C@H]1O[C@@H]1O[C@@H](C)[C@@H](O)[C@@H](O)[C@@H]1O` (stereo partly drawn) [compound 7, LFucα1→2Galβ1→3[LFucα1→4]GlcNAcβ1→3Gal β1→4Glc], which “Molar Relative Potency / LFuc as 1.0” value is on record?
**A.** 1.8 relative to LFuc = 1.0

**Q.** Which “Molar Relative Potency / LFuc as 1.0” value does the source give for `C[C@@H]1O[C@@H](O[C@H]2C(O)O[C@H](CO)[C@H](O)[C@@H]2O)[C@@H](O)[C@H](O)[C@@H]1O` (stereo partly drawn) [compound 9, LFucα1→2Gal] here?
**A.** 0.7 relative to LFuc = 1.0

**Q.** With `OC1OC[C@@H](O)[C@@H](O)[C@@H]1O` (stereo partly drawn) [compound 10, DAra] as the compound, how does the “Molar Relative Potency / LFuc as 1.0” value read?
**A.** 0.09 relative to LFuc = 1.0
